# Compound activity from PubChem.
# Hits are enriched below; roughly 3.8% of the tested compounds scored in any of these assays.
# V-ATPase pHluor: alters yeast V-ATPase proton transport | S. cerevisiae, pHLuorin cytosolic pH fluorescence | response, % at 10 µM | 350,000 tested, 0.37% active | AID 504577; in the data active = response mostly above about 7.3%, no sharp cut-off; inactive = mostly below about 5.4%; also: actives read high
# T cell modulator: T cell immune modulation candidate; 2C CD8+ T cell-vesicle binding, flow cytometry; active compounds read low; response (vesicle binding), % at 7 µM; 330,000 tested, 0.068% active; AID 2052;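 active = response, share of CD8 T cells binding vesicles, and their 90th percentile fluorescence all below set limits, cut at about 80% in these data, passing the limit was not always enough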;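 also: values below 100% mean blocked vesicle binding to the CD8+ T cells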
#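 Test system: purified 2C TCR transgenic mouse naive CD8+ T cells. Probe or stimulus: QL9-peptide-loaded Drosophila micro-vesicles bearing Ld, ICAM-1 and B7-1. Incubation: binding step 1.5 h, 37 °C, antibody labelling 20 min, ice. Measured by: flow cytometry of vesicle-bound cells.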
# MPTP block: inhibitors of mitochondrial permeability transition pore; 360,000 tested, 1.4% active; isolated mouse mitochondria, Ca2+ swelling absorbance, 30 min; inhibition, % at 10 µM;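 active = inhibition of 50% or more, scaled per plate between neutral and stimulator controls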;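 also: 0% = DMSO wells given calcium and 100% = 1 mM EGTA wells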
# rCAG binder: molecules binding r(CAG) RNA repeats. r(CAG) RNA repeat, TO-PRO-1 dye displacement fluorescence. inhibition, % at 3 µM. 370,000 tested, 1.3% active;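 active = inhibition above the plate cutoff, the mean of all test compounds on that plate plus 3 SD, cut at about 35% in these data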;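 also: 0% = DMSO alone and 100% = 100 µM mitoxantrone as full dye displacement; higher means more dye released from RNA so lower well fluorescence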
# Exocytosis inh: lytic granule exocytosis inhibition; TALL-104 LAMP-1 surface exposure, flow cytometry; cells stimulated with thapsigargin and PMA; inhibition, % at 10 µM; 360,000 tested, 0.66% active; AID 651702;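 active = inhibition above about 55%, limit read from the data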
# Beta2AR agonist: agonists of human beta-2 adrenergic receptor inducing internalization | response, % (no concentration beside the values) | 340,000 tested, 0.43% active | Am2.2-beta2AR cells, FAP receptor internalization, flow cytometry | P07550;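 active = response above a set limit, near 3 SD of response in nonfluorescent compounds, cut at about 42% in these data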
# Target sequence (P07550 whole entry, looked up): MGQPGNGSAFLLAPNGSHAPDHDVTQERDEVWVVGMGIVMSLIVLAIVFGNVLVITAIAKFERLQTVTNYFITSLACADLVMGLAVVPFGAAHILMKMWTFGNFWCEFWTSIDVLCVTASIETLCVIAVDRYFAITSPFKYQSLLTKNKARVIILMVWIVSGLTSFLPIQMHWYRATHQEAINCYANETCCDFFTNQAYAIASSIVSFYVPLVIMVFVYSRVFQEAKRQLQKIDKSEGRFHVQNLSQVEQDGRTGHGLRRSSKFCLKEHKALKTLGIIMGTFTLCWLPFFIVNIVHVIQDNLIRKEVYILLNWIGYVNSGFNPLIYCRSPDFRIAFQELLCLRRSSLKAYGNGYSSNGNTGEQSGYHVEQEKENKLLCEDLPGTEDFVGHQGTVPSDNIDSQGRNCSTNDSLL
# Rh123 counter: mitochondrial membrane potential, counter-screen. shares compounds with MPTP block. isolated mitochondria, Rhodamine 123 fluorescence. inhibition, % at 10 µM. 5,000 tested, 78% active. AID 624504; in the data active = inhibition above about 22%;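 also: 0% = DMSO vehicle and 100% = positive control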
# MPTP swell DR: MPTP inhibition, dose response swelling confirmation. AID 651561. 780 tested, 58% active. isolated mitochondria swelling, absorbance. shares compounds with MPTP block. IC50, µM; in the data active = IC50 below about 20 µM
# MPTP counter DR: counter-screen for mitochondrial permeability transition pore inhibitors, dose response | shares compounds with MPTP block | isolated mitochondria counterscreen, fluorescence read-out | IC50, µM | 780 tested, 49% active | AID 651564; in the data active = IC50 below about 80 µM
# Active calls of the source: *; i = inactive; x = not tested or not shown.
SMILES,V-ATPase pHluor,T cell modulator,MPTP block,rCAG binder,Exocytosis inh,Beta2AR agonist,Rh123 counter,others
O=C(c1ccccc1)c1cnc(Nc2ccc(Cl)c(Cl)c2)s1,-1,668,62*,1,26,2,44*,
CCOc1cc(OCC)cc(C(=O)N2CCC[C@@H]2C(=O)N2CCC[C@@H]2C(=O)NCc2cccc(OC)c2)c1,x,x,x,0,x,x,x,
O=C(Nc1ccc(Cl)c(Cl)c1)c1cccc(S(=O)(=O)NCc2cccnc2)c1,-1,177,104*,18,14,-3,84*,
Cc1ccc(S(=O)(=O)N(C)C)cc1NC(=S)NC12CC3CC(CC(C3)C1)C2,-2,x,65*,6,-1,-3,84*,
CCCCCc1ccc(-c2cn(CN3C(=O)c4ccccc4C3=O)nn2)cc1,0,682,71*,5,-5,-5,11,MPTP swell DR=<0.2*;MPTP counter DR=<2.5*
CCn1c(SCC(=O)NN=Cc2c[nH]c3ccccc23)nc2ccccc21,x,x,x,7,x,x,x,
CCCCCc1ccc(CC(=O)Nn2c(C)nc3ccccc3c2=O)cc1,5,275,72*,4,-1,-6,68*,
CCN(C[C@H]1N[C@@](Cc2ccccc2)(C(=O)OC)[C@H]2C(=O)N(Cc3ccccc3)C(=O)[C@@H]12)C(=O)Nc1ccc(C(F)(F)F)cc1,-2,344,80*,3,17,5,105*,
CCOC(=O)C1(CC2CCCCO2)CCN(C(=O)Nc2ccc(C(=O)OC)cc2)CC1 (configuration not stated),-2,160,56*,-10,-2,1,61*,
N=C1/C(=C\c2coc3ccccc3c2=O)C(=O)N=C2SC(c3ccncc3)=NN12,-2,204,94*,-42,2,-8,64*,
CCCCCCC[C@@H](C/C=C/CCC(=O)N(C)C/C(=C/Cl)C/C(=C\C(=O)N1CC(OC)=CC1=O)OC)OC,-2,i,79*,6,2,93*,19,
O=C(NCc1nc(-c2ccc(C(F)(F)F)cc2)no1)Nc1ccc(F)cc1F,2,217,54*,-6,1,-4,69*,
CC(=O)c1c(C)[nH]c(C(=O)Nc2nc(-c3ccc(Cl)cc3)cs2)c1C,-1,193,94*,4,16,11,58*,
COC(=O)c1cccc(NC(=O)/C=C/c2ccc([N+](=O)[O-])cc2)c1,4,442,6,8,-2,12,x,
COc1cccc(NC(=O)c2cnc(SC)nc2)c1,-3,343,0,1,6,-2,x,
NC1=NC[C@H](Cc2ccccc2)N1CCCCC1CCCCC1,0,169,82*,13,54,-11,48*,
Nc1cc(S(=O)(=O)Nc2cc(Cl)ccc2Cl)ccc1N1CCOCC1,-3,386,61*,14,-3,8,18,MPTP swell DR=i;MPTP counter DR=55*
O=C(NC1CCCCN(Cc2ccc(Cl)cc2)C1=O)c1ccccc1-c1ccc(Cl)c(Cl)c1 (configuration not stated),x,x,x,2,x,x,x,
c1ccc2c(c1)CCN(c1ncnc3c1[nH]c1ccccc13)C2,4,309,99*,7,51,12,101*,
Cc1ccc(-c2noc(CCC(=O)Nc3ccc4c(c3)OCO4)n2)cc1,15,310,52*,-1,6,-5,26*,
CSC1=NSC2=NC(=O)/C(=C\c3coc4ccccc4c3=O)C(=N)N12,3,451,95*,-213,-1,-10,90*,
Cc1ccc(NC(=O)C2CCN(c3nnc(-n4cccc4)s3)CC2)cc1C,x,x,x,12,x,x,x,
CC(=O)Nc1nc2ccc(S(=O)(=O)N3CCCCC3)cc2s1,-2,168,0,4,-3,4,x,
CN(C)CC1CCCCC1OC(=O)c1ccc(S(=O)(=O)N(C)c2ccccc2)cc1 (configuration not stated),4,661,81*,-6,12,3,0,MPTP swell DR=12*;MPTP counter DR=61*
